Screens as filed in PubChem.
Hits are enriched below; roughly 2.4% of the tested compounds scored in any of these assays.
VIM-2 inhibitor: inhibitors of Pseudomonas aeruginosa VIM-2 metallo-beta-lactamase | purified VIM-2, nitrocefin hydrolysis, epi-absorbance fluorescence | inhibition, % at 5.6 µM | AID 1527 | 290,000 compounds, 0.89% hits;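 active means inhibition above the mean of all tested compounds plus 3 SD, cutoff set per screening run, cut at about 7.5% in these data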;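 further: red hydrolysis product quenches plate fluorescence so inhibitors raise well fluorescence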
M18AAP inhibitor: blocks P. falciparum M18 aspartyl aminopeptidase. recombinant PfM18AAP, H-Glu-NHMec fluorogenic cleavage. inhibition, % at 7.35 µM. 290,000 compounds, 1.2% hits. AID 1822;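 active means inhibition above the campaign mean inhibition over all tested compounds plus 3 SD, cut at about 28% in these data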
IMP-1 inhibitor: inhibitors of Pseudomonas aeruginosa IMP-1 metallo-beta-lactamase | inhibition, % at 5.6 µM | purified IMP-1, nitrocefin hydrolysis, epi-absorbance fluorescence | 290,000 compounds, 0.45% hits;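 active means inhibition above the mean plus 3 SD of all compounds in the same screening run, cut at about 4.5% in these data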
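system = purified recombinant IMP-1 beta-lactamase | amount = 0.2 nM IMP-1, as dispensed | medium = HEPES buffer pH 7.1 with ZnSO4 and Brij 35 | times = 25 °C, 15 min preincubation, 25 min reaction | detection = plate fluorescence quenching by hydrolysis product, ex 480/em 530 nm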
HGIII-sPLA2 inh: Inhibits HGIII-sPLA2 liposome hydrolysis, primary screen | AID 743126 | QFRET BODIPY PC-A2 liposome hydrolysis, fluorescence | inhibition, % at 12.2 µM | Q9NZ20 | 370,000 compounds, 0.56% hits;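 active means inhibition above mean plus 3 SD of compounds lying within the high and low control bounds, cut at about 19% in these data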
Target sequence (Q9NZ20 whole entry, looked up): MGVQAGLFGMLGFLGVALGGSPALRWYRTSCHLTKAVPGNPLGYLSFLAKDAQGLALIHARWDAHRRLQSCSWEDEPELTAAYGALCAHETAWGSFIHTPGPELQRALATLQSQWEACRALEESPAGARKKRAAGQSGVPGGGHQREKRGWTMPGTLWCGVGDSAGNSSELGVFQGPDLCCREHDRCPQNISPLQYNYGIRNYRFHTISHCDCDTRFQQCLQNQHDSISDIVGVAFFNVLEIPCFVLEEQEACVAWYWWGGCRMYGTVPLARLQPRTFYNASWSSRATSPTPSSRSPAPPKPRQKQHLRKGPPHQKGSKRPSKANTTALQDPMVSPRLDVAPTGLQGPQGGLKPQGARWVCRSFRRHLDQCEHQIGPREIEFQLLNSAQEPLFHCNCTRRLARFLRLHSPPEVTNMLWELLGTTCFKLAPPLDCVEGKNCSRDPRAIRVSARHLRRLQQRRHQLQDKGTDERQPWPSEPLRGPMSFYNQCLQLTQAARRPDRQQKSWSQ
Numbers stand for hits; 0 = inactive; - = no result shown.

SMILES	VIM-2 inhibitor	M18AAP inhibitor	IMP-1 inhibitor	HGIII-sPLA2 inh
O=C(c1ccc2c(=O)n(Cc3ccco3)c(=S)[nH]c2c1)N1CCN(Cc2ccccc2)CC1	0	0	0	0
Cc1cccn2c(=O)c3cc(C(=O)NCc4ccco4)c(=N)n(C4CCCC4)c3nc12	8.2	0	0	0
C=CCOc1ccc(C2C(C(=O)c3ccco3)=C(O)C(=O)N2c2nnc(C)s2)cc1 (stereo not given)	0	0	5.2	0
Cc1ccc(C2=C(c3ccc([N+](=O)[O-])cc3)C(=O)OC2)cc1C	0	0	12.6	0
CCN1C(=O)CC(NCc2ccc3c(c2)OCO3)C1=O (stereo not given)	0	0	0	0
CCC(C)NS(=O)(=O)c1cc2c3c(c1)CCC(=O)N3CCC2 (stereo not given)	0	0	0	0
COc1ccccc1C(c1nnnn1CCc1ccccc1)N1CCCCCC1 (stereo not given)	0	0	24	0
CC(=O)N1c2ccccc2C2(O)N=C(C)SC12 (stereo not given)	0	41.9	0	-
O=C(NN1C(=O)C2C(c3ccccc3)C=CC(c3ccccc3)C2C1=O)c1ccncc1 (stereo not given)	0	0	12	0
CCOc1ccc(-n2c(SCC(=O)Nc3ccc(S(=O)(=O)Nc4cc(C)nc(C)n4)cc3)nnc2-c2cccc(C)c2)cc1	-	-	-	0
COc1ccc(CN(C)C(=O)c2ccc(OCC(=O)Nc3cccc(C(F)(F)F)c3)c(OC)c2)cc1	-	-	-	0
O=C1NC[C@H](Cc2ccc(O)cc2)N(C[C@@H]2CCCN2C[C@H](Cc2ccccc2)N2C[C@H](Cc3ccc(O)cc3)N(CC3CCCCCC3)C(=O)C2=O)C1=O	-	-	-	0
O=C(N1CCN(Cc2ccc3c(c2)OCO3)CC1)C(Cl)(Cl)Cl	0	0	0	0
CCc1ccccc1NC(=O)CC(=O)Nc1ccccc1CC	0	0	0	0
O=C(Nc1ccncc1)C1CCN(S(=O)(=O)c2c(Cl)cccc2Cl)CC1	-	-	-	0
O=C(CCN1C(=O)/C(=C/c2ccccc2Cl)SC1=S)NC1C=CS(=O)(=O)C1 (stereo not given)	0	0	0	0
CN1CCN(C(=O)c2ccc3c(=O)n(Cc4ccco4)c(=S)[nH]c3c2)CC1	8.3	0	0	0
CCCOc1ccc(-c2nc(=S)[nH][nH]2)cc1	0	0	35.3	0
CN(C)c1ccc(-c2ccc3c(=O)c4ccccc4n(C)c3c2)cn1	12	0	0	0
O=C(COc1ccc2c3c(c(=O)oc2c1)CCCC3)NCc1ccccn1	7.8	0	0	0
C/C(=N\Nc1c(Cl)c(Cl)nc(C(=O)O)c1Cl)c1ccc(O)cc1	0	31	0	0
O=C1/C(=C/c2cccnc2)SC(=S)N1c1ccc(F)cc1	0	0	0	0
COc1ccc(C#Cc2c(-c3ccccc3OC)oc3ccccc23)cc1	-	-	-	0
O=C(CSc1nnc(C2CC2)n1Cc1ccccc1)c1ccc(S(=O)(=O)N2CCOCC2)cc1	22.7	0	0	0
O=C1c2cccc3c([N+](=O)[O-])ccc(c23)C(=O)N1O	8.8	0	0	0
SMILES	VIM-2 inhibitor	M18AAP inhibitor	IMP-1 inhibitor	HGIII-sPLA2 inh
Brc1ccc(/C=N/Nc2ccc3ccccc3n2)cc1	0	0	0	0
CC(=O)NC1C(=O)N(CCN2CCOCC2)c2ccc(Br)cc21 (stereo not given)	0	30.2	0	0
COc1ccc2c(c1)c(=O)oc1cc3occ(C(C)(C)C)c3cc12	0	0	22.0	0
Cn1cccc1/C=N/n1cnnc1	0	0	0	0
CCc1c(C)nc(SCC(=O)NNC(=O)Cc2ccc(OC)cc2)[nH]c1=O	0	29	0	0
CC(C)=NNc1nc(-c2ccc(N3C(=O)CCC3=O)cc2)cs1	0	28	0	0
COCCCNC(=O)C[C@H]1C[C@@]2(C(=O)OC)C(=C[C@H](COCc3ccccc3)O[C@@H]2C)N(Cc2ccc(Cl)cc2Cl)C1=O	-	-	-	0
CCOC(=O)C1=C(COC(=O)c2ccc(C)c(S(=O)(=O)N3CCOCC3)c2)NC(=O)NC1C (stereo not given)	-	-	-	0
O=C(Nc1ccc(N2CCCCCC2)cc1)c1ccccc1Cl	0	0	0	0
NCCNC(=O)Cn1c(=O)c2c3c(sc2n(Cc2ccccc2)c1=O)CCCC3	8.2	0	0	0
CCC(NC(=O)COc1cc2c(c3oc(=O)c(C)c(C)c13)CCC(C)(C)O2)C(=O)O (stereo not given)	11.2	0	0	0
COc1cccc(/C=C2/SC(=O)N(C)C2=O)c1OCc1ccc(C(=O)O)cc1	0	28.9	0	0
CCn1cc(C(=O)NCCN(C)C)c(=O)c2cc(F)c(N3CCN(C)CC3)cc21	12	0	0	0
CCCCN1CC(=O)N2[C@H](C[C@@]3(n4ccc5ccccc54)c4ccccc4N(S(=O)(=O)c4ccccc4)[C@@H]23)C1=O	-	-	-	0
Fc1ccc(-n2c(Cn3nnc4ccccc43)n[nH]c2=S)cc1	0	30	0	0
COc1cc(OC)cc(C2=Cc3ccccc3C(CC(=O)c3ccco3)N2c2ccc(-c3cccnc3)cc2)c1 (stereo not given)	-	-	-	0
Cc1cc(Cl)c2oc(C(=O)N3CCN(c4ccncc4)CC3)c(C)c2c1	7.8	0	0	0
Oc1cccc(C(=S)N2CCN(Cc3ccccc3)CC2)c1	0	29	0	0
CC(Oc1cc2oc(=O)c3c(c2cc1Cl)CCCC3)C(=O)NCc1ccccn1 (stereo not given)	0	0	0	0
COc1ccccc1/C=C1\SC(=S)N(CCC(=O)Nc2ccc(C(=O)O)c(O)c2)C1=O	0	0	0	0
Cc1ccc(C(=O)CSC2=C(C#N)C(c3ccco3)C3=C(CC(C)(C)CC3=O)N2)cc1 (stereo not given)	0	0	5.5	0
CCN(CC)CCCNc1cc(C)c(C#N)c2nc3ccccc3n12	-	-	-	0
CN1c2ccc(C#CC3CC3)cc2[C@@H]2[C@@H](CCN2C(=O)C2CCOCC2)[C@H]1CO	-	-	-	0
O=C(COC(=O)/C=C/c1ccc([N+](=O)[O-])cc1)NC(=O)NC1CCCCC1	-	-	-	0
CCCCOC(=O)CSc1nc(N)c(C#N)c(-c2ccc(OCC)cc2)c1C#N	0	0	0	0
SMILES	VIM-2 inhibitor	M18AAP inhibitor	IMP-1 inhibitor	HGIII-sPLA2 inh
O=C(CN1C(=O)CCSc2ccccc21)Nc1ccc(Cl)c(Cl)c1	-	-	-	0
CCn1cc(S(=O)(=O)c2ccc(C)cc2)c(=O)c2cc(F)c(N3CCN(C)CC3)cc21	7.9	0	0	0
COc1ccccc1-c1ccc(/C=C2/C=C(C)OC2=O)o1	0	0	0	0
CCN(CC)S(=O)(=O)c1cccc(C(=O)NCCc2ccccc2)c1	0	0	0	0
COC(=O)c1cnc(Nc2nc(C(N)c3ccccc3Cl)cs2)nc1C(F)(F)F (stereo not given)	-	-	-	0
COC(=O)[C@]12C=CCN1[C@H](c1ccc(OC)c(OC)c1)c1c(c3ccccc3n1S(=O)(=O)c1ccc(C)cc1)C2	-	-	-	0
O=[N+]([O-])c1cccc(OC[C@@H](O)CN2CCC(C(O)(c3ccccc3)c3ccccc3)CC2)c1	-	-	-	0
CN(C)S(=O)(=O)c1ccc(Cl)c(C(=O)NCC2CCCCC2)c1	0	0	0	0
COc1ccc2c3c(cccc13)C(=O)N(O)C2=O	9.0	0	0	0
CC(Oc1cc2oc(=O)c3c(c2cc1Cl)CCC3)C(=O)NCc1ccccn1 (stereo not given)	12	0	0	0
